Assay [1] is described as follows: Cytotoxicity against mouse cloned EN2 cells after 72 hrs by MTT assay. Format: functional, cell-based. The conditions noted are these: EN2, 72 h. In a few lines: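 EN2 murine cloned Ehrlich ascites line, grown in suspension in RPMI 1640 with 10% heat-inactivated FBS and used in exponential growth. 500 cells/well, continuous 72 h compound exposure at 37 °C, 5% CO2. Stocks 10 mM in EtOH or DMSO. Read-out: MTT reduction over 3 h 45 min, formazan in DMSO, A550. IC50 is 50% growth inhibition relative to control; mean ± SD, n≥3.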

The nature of assay [2]: Cytotoxicity against mouse cloned EN2 cells after 2 hrs by MTT assay. Format: functional, cell-based. Particulars: EN2, 2 h. A digest of the protocol: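 Murine EN2 Ehrlich ascites cells (RPMI 1640, 10% heat-inactivated FBS, exponential growth, >95% trypan blue exclusion), 500 cells/well, exposed 2 h at 37 °C, 5% CO2. Compound washed out in three spin steps, then 72 h further culture. MTT added for 3 h 45 min, formazan dissolved in DMSO, A550 read. IC50 = 50% growth inhibition vs medium-blank-corrected control; mean ± SD, n≥3.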
On the technique in general: Tetrazolium assays rely on reduction of a dye to a coloured formazan, in cell work by metabolically active cells.

SMILES strings stand for the structures.

By IC50 is commonly meant the concentration needed to halve the response being measured.

Take `C[C@@H]1C[C@H]2OC(=O)[C@@H](C)[C@H]2[C@H](O)[C@]2(C)C(=O)C=C[C@@H]12`: the figures for the concentration for half-maximal inhibition (IC50) in assay [1] and in assay [2] were 6.5 µM and 128 µM, respectively.

In the case of `C=C1C(=O)O[C@@H]2C[C@@H](C)[C@@H]3[C@@H](OC(C)=O)C[C@@H](O)[C@@]3(C)C[C@H]12`, the half-inhibitory concentration (IC50) in assay [1] was 10.6 µM; in assay [2], 102 µM.

As to `CC(=O)O[C@H]1[C@@H]2[C@H](C)C(=O)O[C@@H]2C[C@@H](C)[C@@H]2C=CC(=O)[C@]21C`, the figures for the IC50 in assay [1] and in assay [2] were 3.5 µM and 43 µM, respectively.

Consider `CC(C)CC(=O)O[C@H]1[C@@H]2[C@H](C)C(=O)O[C@@H]2C[C@@H](C)[C@@H]2C=CC(=O)[C@]21C`, for which the half-inhibitory concentration (IC50) amounted to 1.7 µM in assay [1] and 20 µM in assay [2].

In the case of `C=C1C(=O)O[C@@H]2C[C@@H](C)[C@@H]3[C@@H](O)C[C@@H](O)[C@@]3(C)[C@@H](OC(=O)/C(C)=C/C)[C@H]12`, the IC50 is 20.7 µM in assay [1] and > 100 µM in assay [2].

As for `C=C1C(=O)O[C@@H]2C[C@@H](C)[C@@H]3[C@@H](O)C[C@@H](OC(=O)/C(C)=C/C)[C@@]3(C)[C@@H](O)[C@H]12`, the IC50 in assay [1] is 10.4 µM; in assay [2], 116 µM.

As to `C/C=C(\C)C(=O)O[C@H]1[C@@H]2[C@H](C)C(=O)O[C@@H]2C[C@@H](C)[C@@H]2C=CC(=O)[C@]21C`, the IC50 worked out at 2.6 µM in assay [1] and 19 µM in assay [2].

Turning to `C=C1C(=O)O[C@@H]2C[C@@H](C)[C@@H]3[C@@H](O)C[C@@H](O)[C@@]3(C)[C@@H](O)[C@H]12`, the IC50 in assay [1] was 13.6 µM.

Turning to `C=C1C(=O)O[C@@H]2C[C@@H](C)[C@@H]3C=CC(=O)[C@@]3(C)[C@@H](OC(=O)/C(C)=C/C)[C@H]12`, the IC50 is 1 µM in assay [1] and 5.3 µM in assay [2].

Turning to `C=C1C(=O)O[C@H]2C[C@@H](C)[C@@H]3C=CC(=O)[C@@]3(C)[C@H](OC(=O)CC(C)C)[C@H]12`, the IC50 amounted to 0.99 µM in assay [1] and 5.4 µM in assay [2].

Take `CC(=O)O[C@H]1C[C@@H](O)[C@]2(C)[C@@H]1[C@H](C)C[C@H]1OC(=O)[C@@H](C)[C@H]1[C@@H]2O`: the IC50 in assay [1] and in assay [2] was > 100 µM each time.

As to `C/C=C(\C)C(=O)O[C@H]1[C@@H]2[C@H](C)C(=O)O[C@@H]2C[C@@H](C)[C@@H]2[C@@H](O)CC(=O)[C@]21C`, the IC50 in assay [1] is 76 µM; in assay [2], > 100 µM.

Consider `C=C1C(=O)O[C@@H]2C[C@@H](C)[C@@H]3[C@@H](O)C[C@@H](O)[C@@]3(C)C[C@H]12`, for which half-maximal inhibition in assay [1] (IC50) required 15.2 µM. This counts as double-digit micromolar.

As for `C=C1C(=O)O[C@@H]2C[C@@H](C)[C@@H]3C=CC(=O)[C@@]3(C)[C@@H](OC(=O)CC(C)C)[C@H]12`, the values for the IC50 in assay [1] and in assay [2] were 0.72 µM and 3.2 µM, respectively.

`C=C1C(=O)O[C@@H]2C[C@@H](C)[C@@H]3C=CC(=O)[C@@]3(C)[C@@H](OC(C)=O)[C@H]12` [ANGUSTIBALIN]: the IC50 in assay [1] was found to be 0.22 µM; in assay [2], 1.3 µM.

Turning to `C=C1C(=O)O[C@@H]2C[C@@H](C)[C@@H]3[C@@H](O)CC(=O)[C@@]3(C)[C@@H](OC(=O)/C(C)=C/C)[C@H]12` [ARNIFOLIN], the IC50 came out at 4 µM in assay [1] and 62 µM in assay [2].

For `C=C1C(=O)O[C@H]2C[C@@H](C)[C@@H]3C=CC(=O)[C@@]3(C)[C@@H](OC(C)=O)[C@H]12` [BIGELOVIN], the 50% inhibitory concentration (IC50) was 0.36 µM in assay [1] and 2 µM in assay [2].

Turning to `C=C1C(=O)O[C@@H]2C[C@@H](C)[C@@H]3[C@@H](OC(C)=O)C[C@@H](O)[C@@]3(C)[C@@H](O)[C@H]12` [CHAMISSONOLIDE], the results for the IC50 in assay [1] and in assay [2] were 7.6 µM and 106 µM, respectively.

`C=C1C(=O)O[C@@H]2C[C@@H](C)[C@@H]3C=CC(=O)[C@@]3(C)[C@@H](OC(=O)C(C)C)[C@H]12` [HELENALINISOBUTYRATE]: the IC50 in assay [1] was 0.17 µM; in assay [2], 1.3 µM.

As for `C=C1C(=O)O[C@@H]2C[C@@H](C)[C@@H]3C=CC(=O)[C@@]3(C)[C@@H](O)[C@H]12` [HELENALIN], the IC50 in assay [1] is 0.39 µM; in assay [2], 2.4 µM.

In the case of `C=C1C(=O)O[C@H]2C[C@@H](C)[C@@H]3C=CC(=O)[C@@]3(C)[C@H](O)[C@H]12` [MEXICANIN I], the IC50 amounted to 0.56 µM in assay [1] and 2.7 µM in assay [2].

For the origin of these results see ChEMBL document CHEMBL1145683, “Structure-cytotoxicity relationships of some helenanolide-type sesquiterpene lactones” (J Nat Prod, 1997).
